Values after ≈ are worked out from the molar mass of the structure shown.
Columns and labels:
[1] = test system: Human immunodeficiency virus 1; experiment: Antiviral activity against HIV-1 IIIB induced cytopathic effect in de novo infected MT-4 cells; type: functional, organism-based; conditions: Human immunodeficiency virus 1, MT4
Outline: (§1)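 MT4 cells were infected de novo with HIV-1 IIIB or HIV-2 EHO, and compound was added after adsorption. Mock-infected cells were run in parallel. After 5 days, viability was read spectrophotometrically by in situ MTT reduction.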

[2] = target: T1, Human immunodeficiency virus type 1 protease (Human immunodeficiency virus 1, UniProt Q72874); experiment: Inhibition of HIV-1 proteinase was assayed in infected MT-4 cells; type: cell-based, MT4
[3] = Area Under Curve was measured by ploting the graph between concentration verses time; type: ADME
Outline: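 Female Balb/c mice (n = 2 per time point) were fasted 24 h before and throughout the study, with water ad libitum. Compound was given by oral gavage at 125 mg/kg in a microemulsion formulation. Plasma levels were measured by solid-phase extraction and HPLC.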

[4] = target: Cathepsin D (Homo sapiens, UniProt P07339); experiment: The compound was tested for inhibition of Human Cathepsin D
Chain of Cathepsin D (P07339 65-162 limits assumed): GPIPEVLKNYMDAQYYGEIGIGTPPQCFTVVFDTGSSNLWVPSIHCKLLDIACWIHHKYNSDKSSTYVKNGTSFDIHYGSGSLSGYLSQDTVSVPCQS
Chain of Cathepsin D (P07339 169-412 limits assumed): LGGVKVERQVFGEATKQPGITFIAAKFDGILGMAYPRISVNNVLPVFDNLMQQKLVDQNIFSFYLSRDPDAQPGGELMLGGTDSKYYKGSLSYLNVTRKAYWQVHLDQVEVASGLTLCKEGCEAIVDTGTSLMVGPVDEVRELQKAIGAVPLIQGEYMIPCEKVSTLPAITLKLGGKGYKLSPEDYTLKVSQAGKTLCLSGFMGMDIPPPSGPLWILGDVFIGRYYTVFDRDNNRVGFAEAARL

[5] = test system: MT4; experiment: Antiviral activity for inhibition of HIV-2 proteinase was assayed in infected MT-4 cells; type: functional, cell-based; conditions: Homo sapiens
[6] = Inhibitory concentration against HIV-1 strain IIIB infected T4 lymphocytes; type: functional, cell-based
Outline: (§2)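 T4-lymphocytes were purified from healthy donor human […] and stimulated with PHA. Cells were infected with HIV-1 IIIB or HIV-2 MS and kept in IL-2 medium. Compound was added after stimulation and virus adsorption. Every 3-4 days, half the supernatant was replaced with fresh IL-2 medium containing compound.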

[7] = Inhibitory concentration against HIV-2 strain MS infected T4 lymphocytes; type: functional, cell-based; outline: as §2
[8] = Aqueous solubility in phosphate buffer of pH 7.4
[9] = test system: MT4; experiment: Antiviral activity against HIV-2 induced cytopathic effect in de novo infected MT-4 cells; type: functional, cell-based; conditions: Homo sapiens; outline: as §1
[10] = target: T1, Human immunodeficiency virus type 1 protease; experiment: Compound was tested for inhibition of HIV-1 protease was assayed in infected MT-4 cells; type: cell-based, MT4

Row | IC50 [1] | Ki [2] | Structure (SMILES) | further results
1 | 1170 nM | 23.2 nM | CC(C)[C@@H]1NC(=O)[C@@H]([C@H](O)[C@H](Cc2ccccc2)NC(=O)OC(C)(C)C)NCc2ccc(cc2)OCCOCCOCCOCCNC1=O | 
2 | 450 nM | 14 nM | CC(C)[C@@H]1NC(=O)[C@@H]([C@H](O)[C@H](Cc2ccccc2)NC(=O)OC(C)(C)C)NCc2ccc(cc2)OCCOCCNC1=O | 
3 | 198 nM |  | CC(C)[C@@H]1NC(=O)[C@@H]([C@H](O)[C@H](Cc2ccccc2)NC(=O)O[C@H]2CCOC2)NCc2ccc(cc2)OCCOCCOCCNC1=O | 
4 | 3000 nM | 208 nM | CC(C)[C@@H]1NC(=O)[C@@H]([C@H](O)[C@H](Cc2ccccc2)NC(=O)OC(C)(C)C)NCc2cccc(c2)OCCOCCOCCNC1=O | 
5 | 157 nM | 8.2 nM | CC(C)[C@@H]1NC(=O)[C@@H]([C@H](O)[C@H](Cc2ccccc2)NC(=O)O[C@H]2CCOC2)NCc2ccc(cc2)OCCOCCNC1=O | 
6 | 169 nM |  | CC(C)[C@@H]1NC(=O)[C@@H]([C@H](O)[C@H](Cc2ccccc2)NC(=O)OC(C)(C)C)NCc2ccc(cc2)OCCOCCOCCNC1=O | 
7 | 935 nM |  | CC(C)[C@@H]1NC(=O)[C@@H]([C@H](O)[C@H](Cc2ccccc2)NC(=O)OC(C)(C)C)NCc2cccc(c2)OCCOCCNC1=O | 
8 | 1810 nM |  | CC(C)[C@@H]1NC(=O)[C@@H]([C@H](O)[C@H](Cc2ccccc2)NC(=O)OC(C)(C)C)NCc2ccc(cc2)OCCCCNC1=O | Ki [10]: 17 nM

Further lines, the molecule ahead of its results:

Row | Structure (SMILES) | IC50 [1] | Ki [2] | further results
9 | CC(C)[C@H](NC(=O)OCc1ccccc1)C(=O)N[C@@H](Cc1ccccc1)[C@@H](O)[C@H]1NCc2ccc(cc2)OCCOCCOCCOCCNC(=O)[C@H](C(C)C)NC1=O | 52 nM |  | 
10 | CC(C)[C@H](NC(=O)OCc1ccccc1)C(=O)N[C@@H](Cc1ccccc1)[C@@H](O)[C@H]1NCc2cccc(c2)OCCOCCOCCNC(=O)[C@H](C(C)C)NC1=O | 211 nM | 7.7 nM | 
11 | CC(C)[C@H](NC(=O)OCc1ccccc1)C(=O)N[C@@H](Cc1ccccc1)[C@@H](O)[C@H]1NCc2ccc(cc2)OCCCCNC(=O)[C@H](C(C)C)NC1=O | 27 nM |  | 
12 | CC(C)[C@H](NC(=O)OCc1ccccc1)C(=O)N[C@@H](Cc1ccccc1)[C@@H](O)[C@H]1NCc2ccc(cc2)OCCOCCOCCNC(=O)[C@H](C(C)C)NC1=O | 16 nM | 6.9 nM | AUC [3]: < 0.4 µM·h; IC50 [4]: > 10000 nM; IC50 [5]: 37 nM; IC50 [6]: 3.1 nM; IC50 [7]: 17 nM
13 | CC(C)[C@@H]1NC(=O)[C@@H]([C@H](O)[C@H](Cc2ccccc2)NC(=O)[C@@H](NC(=O)OCc2ccccc2)C(C)(C)C)NCc2ccc(cc2)OCCOCCNC1=O | 15 nM | 8 nM | AUC [3]: 4.7 µM·h; IC50 [4]: > 10000 nM
14 | COc1ccc(CN[C@@H](C(=O)N[C@H](C(=O)NCc2nc3ccccc3[nH]2)C(C)C)[C@H](O)[C@H](Cc2ccccc2)NC(=O)[C@@H](NC(=O)OCc2ccccc2)C(C)C)cc1 | 29 nM |  | AUC [3]: < 0.4 µM·h; solubility [8]: < 10 µM
15 | CC(C)[C@H](NC(=O)OCc1ccccc1)C(=O)N[C@@H](Cc1ccccc1)[C@@H](O)[C@H]1NCc2ccc(cc2)OCCOCCNC(=O)[C@H](C(C)C)NC1=O | 21 nM | 7.9 nM | IC50 [4]: > 10000 nM
16 | CC(C)[C@H](NC(=O)OCc1ccccc1)C(=O)N[C@@H](Cc1ccccc1)[C@@H](O)[C@H]1NCc2cccc(c2)OCCOCCNC(=O)[C@H](C(C)C)NC1=O | 60 nM |  | 
17 | CC(C)[C@@H]1NC(=O)[C@@H]([C@H](O)[C@H](Cc2ccccc2)NC(=O)[C@@H](NC(=O)CSc2nncn2C)C(C)(C)C)NCc2ccc(cc2)OCCOCCNC1=O | > 3000 nM | 11.1 nM | solubility [8]: 1710 µM (≈ 1310 µg/mL)
18 | COc1ccc(CN[C@@H](C(=O)N[C@@H]2c3ccccc3C[C@H]2O)[C@H](O)[C@H](Cc2ccccc2)NC(=O)[C@@H](NC(=O)OCc2ccccc2)C(C)C)cc1 | 242 nM |  | AUC [3]: 82.5 µM·h; solubility [8]: < 10 µM; IC50 [4]: > 10000 nM; IC50 [9]: 843 nM; Ki [10]: 9.5 nM
19 | CC(C)[C@@H]1NC(=O)[C@@H]([C@H](O)[C@H](Cc2ccccc2)NC(=O)OC(C)(C)C)NCc2cccc(c2)OCCCCNC1=O | 335 nM |  | 
20 | CC(C)[C@H](NC(=O)OCc1ccccc1)C(=O)N[C@@H](Cc1ccccc1)[C@@H](O)[C@H]1NCc2cccc(c2)OCCCCNC(=O)[C@H](C(C)C)NC1=O | 29 nM |  | 
